The CC50 is the concentration at which the toxic effect on the cells reaches its halfway point. The IC50 is the point on the concentration scale where inhibition reaches its midpoint. A lower IC50 goes with higher potency.

Data set [1] relates to Influenza A virus. The data set is described as follows: Antiviral activity against Influenza A virus A/WSN/33(H1N1) infected in MDCK cells assessed as inhibition of virus-induced cytopathic effect at 100 uM measured after 45 hrs by CellTiter-Glo luminescence assay. In kind it is functional, organism-based. To be noted: A/WSN/1933(H1N1). The essentials:
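Single-concentration screen at 100 μM in MDCK cells infected with A/WSN/33 under the same conditions: 1% FBS DMEM with 1 μg/mL trypsin, MOI 0.1, 45 h. Cytopathic effect was read by CellTiter-Glo luminescence against a DMSO negative control, from triplicate experiments.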
(Cytopathic effects are the visible damage that an infection or toxin causes in cultured cells.)

Data set [2] concerns MDCK. The data set is described as follows: Cytotoxicity against dog MDCK cells assessed as cell viability measured at 100 uM after 45 hrs by Celltiter-Glo luminescence assay. In kind it is cell-based, Canis lupus familiaris. In a few lines: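 Viability screen of uninfected MDCK cells at 100 μM compound, read by CellTiter-Glo luminescence with DMSO as negative control; triplicate experiments.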
(In general: ATP-based viability assays read luminescence as a measure of living cells.)

Data set [3] is described as follows: Cytotoxicity against dog MDCK cells assessed as cell viability measured after 45 hrs by Celltiter-Glo luminescence assay. In kind it is cell-based, Canis lupus familiaris. In a few lines:
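Non-infected MDCK cells were exposed to compound dilutions and viability was read by CellTiter-Glo luminescence. CC50 is the concentration reducing viability of uninfected cells by 50%, given as the mean of duplicate samples from three independent experiments.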

Data set [4] concerns Influenza A virus H3N2. Briefly: Antiviral activity against Influenza A virus A/Texas/50/2012(H3N2) infected in MDCK cells inhibition of virus-induced cytopathic effect measured after 45 hrs by CellTiter-Glo luminescence assay. In kind it is functional, organism-based. The essentials:
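MDCK cells (5,000/well) were seeded one day before infection. Infection medium was high-glucose DMEM with 1% FBS and trypsin (1 μg/mL). Compounds were added at various concentrations and cells infected at MOI 0.1. After 45 h, viability was read by CellTiter-Glo luminescence. IC50 was taken from dose-response curves, as the mean of duplicate samples from three independent experiments.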

Activity calls are given as the source filed them. The rule behind the calls is not given here.

In the case of `CC1(C)CC[C@]2(C(=O)N[C@@H](Cc3ccccc3)C(=O)O)CC[C@]3(C)C(=CC[C@@H]4[C@@]5(C)CC[C@H](O)C(C)(C)[C@@H]5CC[C@]43C)[C@@H]2C1`, in data set [1], the inhibition entry is “Active”. Also, in data set [2], the Activity entry is recorded as “Toxic”.

On to `COC(=O)[C@H](Cc1ccc(O)cc1)NC(=O)[C@]12CCC(C)(C)C[C@H]1C1=CC[C@@H]3[C@@]4(C)CC[C@H](O)C(C)(C)[C@@H]4CC[C@@]3(C)[C@]1(C)CC2`, for which the inhibition result in data set [1] is “Active”. Further, the Activity entry in data set [2] is listed as “Toxic”.

Consider `CC1(C)CC[C@]2(C(=O)N3CCC[C@H]3C(=O)O)CC[C@]3(C)C(=CC[C@@H]4[C@@]5(C)CC[C@H](O)C(C)(C)[C@@H]5CC[C@]43C)[C@@H]2C1`, for which the inhibition result in data set [1] was “Active”. In addition, in data set [2], the Activity entry was “Toxic”.

Turning to `CCOC(=O)C1=C[C@@H](OC(CC)CC)[C@H](NC(C)=O)[C@@H](N)C1` [OSELTAMIVIR PHOSPHATE], the CC50 at 45 h in data set [3] is greater than 100 µM. Moreover, in data set [4], the half-maximal inhibitory concentration (IC50) is greater than 100 µM.

As to `COC(=O)[C@H](Cc1c[nH]cn1)NC(=O)[C@]12CCC(C)(C)C[C@H]1C1=CC[C@@H]3[C@@]4(C)CC[C@H](O)C(C)(C)[C@@H]4CC[C@@]3(C)[C@]1(C)CC2`, the inhibition result in data set [1] was “Active”. For the same molecule, the Activity entry in data set [2] is “Toxic”.

For `COC(=O)CC[C@H](NC(=O)[C@]12CCC(C)(C)C[C@H]1C1=CC[C@@H]3[C@@]4(C)CC[C@H](O)C(C)(C)[C@@H]4CC[C@@]3(C)[C@]1(C)CC2)C(=O)OC`, the inhibition entry in data set [1] is “Active”. The Activity result in data set [2] is “Toxic”.

Regarding `COC(=O)[C@@H](NC(=O)[C@]12CCC(C)(C)C[C@H]1C1=CC[C@@H]3[C@@]4(C)CC[C@H](O)C(C)(C)[C@@H]4CC[C@@]3(C)[C@]1(C)CC2)C(C)C`, in data set [1], the inhibition entry is “Active”. In data set [2], the Activity entry was “Toxic”.

Take `CC1(C)CC[C@]2(C(=O)N[C@@H](Cc3c[nH]cn3)C(=O)O)CC[C@]3(C)C(=CC[C@@H]4[C@@]5(C)CC[C@H](O)C(C)(C)[C@@H]5CC[C@]43C)[C@@H]2C1`: the inhibition entry in data set [1] was “Active”. The Activity result in data set [2] is “Toxic”.

As to `CC1(C)CC[C@]2(C(=O)N[C@@H](CCC(=O)O)C(=O)O)CC[C@]3(C)C(=CC[C@@H]4[C@@]5(C)CC[C@H](O)C(C)(C)[C@@H]5CC[C@]43C)[C@@H]2C1`, in data set [1], the inhibition entry is “Active”. Moreover, in data set [2], the Activity result is “Toxic”.

Consider `COC(=O)CNC(=O)[C@]12CCC(C)(C)C[C@H]1C1=CC[C@@H]3[C@@]4(C)CC[C@H](O)C(C)(C)[C@@H]4CC[C@@]3(C)[C@]1(C)CC2`, for which, in data set [1], the inhibition entry was “Active”. The Activity result in data set [2] is “Toxic”.

In the case of `COC(=O)[C@H](CCSC)NC(=O)[C@]12CCC(C)(C)C[C@H]1C1=CC[C@@H]3[C@@]4(C)CC[C@H](O)C(C)(C)[C@@H]4CC[C@@]3(C)[C@]1(C)CC2`, the inhibition entry in data set [1] was “Active”. Besides, the Activity entry in data set [2] is recorded as “Toxic”.

As for `COC(=O)[C@@H]1CCCN1C(=O)[C@]12CCC(C)(C)C[C@H]1C1=CC[C@@H]3[C@@]4(C)CC[C@H](O)C(C)(C)[C@@H]4CC[C@@]3(C)[C@]1(C)CC2`, in data set [1], the inhibition entry was “Active”. Besides, in data set [2], the Activity entry is “Toxic”.

As for `CC1(C)CC[C@]2(C(=O)NCC(=O)O)CC[C@]3(C)C(=CC[C@@H]4[C@@]5(C)CC[C@H](O)C(C)(C)[C@@H]5CC[C@]43C)[C@@H]2C1`, the inhibition result in data set [1] is “Active”. Also, in data set [2], the Activity entry is reported as “Toxic”.

`COC(=O)[C@@H](NC(=O)[C@]12CCC(C)(C)C[C@H]1C1=CC[C@@H]3[C@@]4(C)CC[C@H](O)C(C)(C)[C@@H]4CC[C@@]3(C)[C@]1(C)CC2)[C@@H](C)O`: the inhibition entry in data set [1] was “Active”. Moreover, in data set [2], the Activity entry is “Toxic”.

In the case of `CC1(C)CC[C@]2(C(=O)O)CC[C@]3(C)C(=CC[C@@H]4[C@@]5(C)CC[C@H](O)C(C)(C)[C@@H]5CC[C@]43C)[C@@H]2C1`, the inhibition entry in data set [1] was “Active”.

For the molecule `CC[C@H](C)[C@H](NC(=O)[C@]12CCC(C)(C)C[C@H]1C1=CC[C@@H]3[C@@]4(C)CC[C@H](O)C(C)(C)[C@@H]4CC[C@@]3(C)[C@]1(C)CC2)C(=O)O`, the inhibition entry in data set [1] was “Active”. In data set [2], the Activity entry is “Toxic”.

For `CC1(C)CC[C@]2(C(=O)N[C@@H](CC(=O)O)C(=O)O)CC[C@]3(C)C(=CC[C@@H]4[C@@]5(C)CC[C@H](O)C(C)(C)[C@@H]5CC[C@]43C)[C@@H]2C1`, the inhibition result in data set [1] is “Active”. The Activity result in data set [2] is reported as “Toxic”.

For `C[C@H](NC(=O)[C@]12CCC(C)(C)C[C@H]1C1=CC[C@@H]3[C@@]4(C)CC[C@H](O)C(C)(C)[C@@H]4CC[C@@]3(C)[C@]1(C)CC2)C(=O)O`, the inhibition entry in data set [1] was “Active”. Further, in data set [2], the Activity result is reported as “Toxic”.

As for `CC(C)C[C@H](NC(=O)[C@]12CCC(C)(C)C[C@H]1C1=CC[C@@H]3[C@@]4(C)CC[C@H](O)C(C)(C)[C@@H]4CC[C@@]3(C)[C@]1(C)CC2)C(=O)O`, the inhibition entry in data set [1] was “Active”. The Activity result in data set [2] is “Toxic”.

As to `C[C@@H](O)[C@H](NC(=O)[C@]12CCC(C)(C)C[C@H]1C1=CC[C@@H]3[C@@]4(C)CC[C@H](O)C(C)(C)[C@@H]4CC[C@@]3(C)[C@]1(C)CC2)C(=O)O`, the inhibition result in data set [1] was “Active”. Also, in data set [2], the Activity result was “Toxic”.

Regarding `COC(=O)[C@H](CCCNC(=N)N)NC(=O)[C@]12CCC(C)(C)C[C@H]1C1=CC[C@@H]3[C@@]4(C)CC[C@H](O)C(C)(C)[C@@H]4CC[C@@]3(C)[C@]1(C)CC2`, the inhibition result in data set [1] was “Active”. Also, the Activity result in data set [2] is “Toxic”.

With `COC(=O)[C@H](C)NC(=O)[C@]12CCC(C)(C)C[C@H]1C1=CC[C@@H]3[C@@]4(C)CC[C@H](O)C(C)(C)[C@@H]4CC[C@@]3(C)[C@]1(C)CC2`, the inhibition result in data set [1] is “Active”. In data set [2], the Activity entry is “Toxic”.

Regarding `COC(=O)[C@H](Cc1ccccc1)NC(=O)[C@]12CCC(C)(C)C[C@H]1C1=CC[C@@H]3[C@@]4(C)CC[C@H](O)C(C)(C)[C@@H]4CC[C@@]3(C)[C@]1(C)CC2`, the inhibition entry in data set [1] was “Active”. In data set [2], the Activity result is “Toxic”.

On to `CC(C)[C@H](NC(=O)[C@]12CCC(C)(C)C[C@H]1C1=CC[C@@H]3[C@@]4(C)CC[C@H](O)C(C)(C)[C@@H]4CC[C@@]3(C)[C@]1(C)CC2)C(=O)O`, for which, in data set [1], the inhibition result is “Active”. Besides, in data set [2], the Activity entry is “Toxic”.

Turning to `CSCC[C@H](NC(=O)[C@]12CCC(C)(C)C[C@H]1C1=CC[C@@H]3[C@@]4(C)CC[C@H](O)C(C)(C)[C@@H]4CC[C@@]3(C)[C@]1(C)CC2)C(=O)O`, the inhibition entry in data set [1] is “Active”. The Activity entry in data set [2] is on record as “Toxic”.

For `COC(=O)[C@H](Cc1c[nH]c2ccccc12)NC(=O)[C@]12CCC(C)(C)C[C@H]1C1=CC[C@@H]3[C@@]4(C)CC[C@H](O)C(C)(C)[C@@H]4CC[C@@]3(C)[C@]1(C)CC2`, in data set [1], the inhibition entry was “Active”. The Activity entry in data set [2] is on record as “Toxic”.

Consider `COC(=O)[C@H](CC(C)C)NC(=O)[C@]12CCC(C)(C)C[C@H]1C1=CC[C@@H]3[C@@]4(C)CC[C@H](O)C(C)(C)[C@@H]4CC[C@@]3(C)[C@]1(C)CC2`, for which, in data set [1], the inhibition result is “Active”. Also, the Activity entry in data set [2] was “Toxic”.

For the molecule `COC(=O)C[C@H](NC(=O)[C@]12CCC(C)(C)C[C@H]1C1=CC[C@@H]3[C@@]4(C)CC[C@H](O)C(C)(C)[C@@H]4CC[C@@]3(C)[C@]1(C)CC2)C(=O)OC`, the inhibition entry in data set [1] is “Active”. The Activity entry in data set [2] is reported as “Toxic”.

Turning to `CC1(C)CC[C@]2(C(=O)N[C@@H](Cc3ccc(O)cc3)C(=O)O)CC[C@]3(C)C(=CC[C@@H]4[C@@]5(C)CC[C@H](O)C(C)(C)[C@@H]5CC[C@]43C)[C@@H]2C1`, in data set [1], the inhibition entry is “Active”. In data set [2], the Activity result is reported as “Toxic”.

Take `CC1(C)CC[C@]2(C(=O)N[C@@H](CO)C(=O)O)CC[C@]3(C)C(=CC[C@@H]4[C@@]5(C)CC[C@H](O)C(C)(C)[C@@H]5CC[C@]43C)[C@@H]2C1`: the inhibition result in data set [1] is “Active”. For the same molecule, the Activity entry in data set [2] was “Toxic”.

As for `CC1(C)CC[C@]2(C(=O)N[C@@H](Cc3c[nH]c4ccccc34)C(=O)O)CC[C@]3(C)C(=CC[C@@H]4[C@@]5(C)CC[C@H](O)C(C)(C)[C@@H]5CC[C@]43C)[C@@H]2C1`, in data set [1], the inhibition entry is “Active”. Moreover, the Activity result in data set [2] is “Toxic”.

With `COC(=O)[C@H](CO)NC(=O)[C@]12CCC(C)(C)C[C@H]1C1=CC[C@@H]3[C@@]4(C)CC[C@H](O)C(C)(C)[C@@H]4CC[C@@]3(C)[C@]1(C)CC2`, the inhibition result in data set [1] was “Active”. In addition, the Activity entry in data set [2] is listed as “Toxic”.

Turning to `CC[C@H](C)[C@H](NC(=O)[C@]12CCC(C)(C)C[C@H]1C1=CC[C@@H]3[C@@]4(C)CC[C@H](O)C(C)(C)[C@@H]4CC[C@@]3(C)[C@]1(C)CC2)C(=O)OC`, in data set [1], the inhibition entry is “Active”. Moreover, the Activity entry in data set [2] was “Toxic”.
